Results taken from ChEMBL document CHEMBL5032509, “Design of a Stable Cyclic Peptide Analgesic Derived from Sunflower Seeds that Targets the κ-Opioid Receptor for the Treatment of Chronic Abdominal Pain” (J Med Chem, 2021).
Activity calls are given as the source filed them. No cut-off for these calls is given here. Bridge positions count the residues as written; N and C are the ends. Square brackets hold non-standard residues; d marks the D form. Peptide text beside a SMILES is read from it. dNle = CCCC[C@@H](N)C(=O)O

Key:
Mus musculus [1] = assay: Effect on healthy mouse assessed as visceromotor response measured at different colorectal distention pressure at 10 uM intra-colonic administration as enema by electromyography; format: ADME, organism-based; conditions: in vivo, other
In short: (§1)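 Healthy or CVH (DNBS 6 mg in 30% ethanol enema, 28 d recovery) female mice. Under brief isoflurane, 100 µL enema of saline vehicle or peptide (10 µM). EMG from abdominal muscle electrodes during balloon CRD at 20, 40, 50, 60 and 80 mmHg (20 s each), run 10–30 min after dosing. Rectified, integrated AUC; mean ± SEM.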

[2] = target: Kappa-type opioid receptor (Mus musculus) (UniProt P33534); assay: Displacement of [3H]-diprenorphine from mouse KOR expressed in HEK293 cell membranes at 100 nM by two-point binding assay; conditions: Cell membrane, filed as agonist
In short: (§2)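 Two-point competition at 10 µM and 100 nM peptide. Membranes (7 µg) from HEK293 cells stably expressing mouse KOR incubated with [3H]-diprenorphine (1 nM final) for 1 h at 37 °C in 50 mM Tris–HCl pH 7.4, 10 mM MgCl2, 0.1% BSA. Stopped by filtration onto PEI-soaked GF/C filters. Nonspecific binding subtracted; normalised to specific binding without peptide; mean ± SD.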

[3] = target: T1, Kappa-type opioid receptor (Mus musculus, UniProt P33534); assay: Displacement of [3H]-diprenorphine from mouse KOR expressed in HEK293 cell membranes by radioligand binding assay relative to control; set-up: species or system Cell membrane
In short: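 Membranes from HEK293 cells stably expressing mouse KOR (7 µg/assay). Filtered onto PEI-soaked GF/C filters. Specific binding = total minus nonspecific, normalized to binding without peptide. […]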

[4] = target: Delta-type opioid receptor (Mus musculus, UniProt P32300); assay: Displacement of [3H]-diprenorphine from mouse DOR expressed in HEK293 cell membranes by radioligand binding assay relative to control; set-up: species or system Cell membrane
In short: (§3)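 Membranes from HEK293 cells stably expressing mouse DOR (20 µg/assay) or MOR (50 µg/assay). Incubated with 1 nM final [3H]-diprenorphine in 50 mM Tris–HCl pH 7.4, 10 mM MgCl2, 0.1% BSA for 1 h at 37 °C, in duplicate. Stopped by filtration onto PEI-soaked GF/C filters. Specific binding = total minus nonspecific, normalized to specific binding without peptide; n = 2.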

Mu-type opioid receptor = Mu-type opioid receptor (Mus musculus, UniProt P42866); assay: Displacement of [3H]-diprenorphine from mouse MOR expressed in HEK293 cell membranes by radioligand binding assay relative to control; set-up: species or system Cell membrane; in short: as §3
[5] = Toxicity in mouse assessed as […] by measuring vocalization in mouse at 5 mg/kg, ip measured at 60 mins by […]; format: organism-based; conditions: in vivo, 1 h
[6] = target: T1, Kappa-type opioid receptor; assay: Agonist activity at mouse KOR expressed in HEK293 cell assessed as inhibition of cAMP concentration incubated for 1 hrs by time-resolved fluorescence resonance energy transfer assay; format: functional, cell-based
In short: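 HEK293 cells stably expressing mouse KOR, 2000 cells/well, exposed to log-spaced peptide concentrations with forskolin (10 µM final) for 30 min at 37 °C. Eu-cryptate cAMP and d2-labelled anti-cAMP antibody then added for 1 h at room temperature. Three-parameter fit with bottom fixed at zero and slope one gives EC50 and Emax. Normalised to the highest dyn A 1–13 concentration (100%).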

[7] = Toxicity in mouse assessed as […] by measuring jump response in mouse at 5 mg/kg, ip measured at 60 mins by […]; format: organism-based; conditions: in vivo, 1 h
In short: (§4)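 Male C57BL/6N mice given 5 mg/kg i.p. in saline (vehicle 0.9% NaCl). Jump-flinch test 60 min post-injection: 1 min exploration, then 1 s foot shocks every 30 s at six intensities. Intensity at first flinch, vocalization and jump recorded. Mean ± SEM, one-way ANOVA with Fisher's LSD, N = 8–12/group.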

[8] = target: Kappa-type opioid receptor (Mus musculus) (UniProt P33534); assay: Displacement of [3H]-diprenorphine from mouse KOR expressed in HEK293 cell membranes at 10 uM by two-point binding assay; conditions: Cell membrane, filed as agonist; in short: as §2
Mus musculus [9] = assay: Reduction in visceromotor response in chronic visceral hypersensitivity-induced chronic abdominal pain mouse model measured at different colorectal distention pressure at 10 uM intra-colonic administration as enema by electromyography; format: functional, organism-based; in short: as §1
Mus musculus [10] = species: Mus musculus; assay: Analgesic activity in chronic visceral hypersensitivity-induced chronic abdominal pain mouse model assessed as reduction in mechanical stimulation induced action potential firing of colonic nociception at 1 uM measured at 5 mins […]; format: functional
In short: (§5)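 Ex vivo colon with attached splanchnic nerve from DNBS-induced CVH mice. Colon superfused with carbogen-gassed modified Krebs at 34 °C. Single-unit extracellular recording of nociceptor firing to 2 g von Frey probing, repeated after 5 min ring application of peptide (1 µM), with or without 5 min nor-BNI pre-incubation. Paired t-test.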

Mus musculus [11] = species: Mus musculus; assay: Analgesic activity in chronic visceral hypersensitivity-induced chronic abdominal pain mouse model assessed as reduction in colonic nociceptor mechano-sensitivity at 1 uM in presence of 0.1 uM nor-BNI measured at 5 mins […]; format: functional; in short: as §5
[12] = target: T1, Kappa-type opioid receptor; assay: Agonist activity at EGFP-tagged mouse KOR expressed in HEK293 cells co-expressing beta-arrestin2 nano-luciferase assessed as beta-arrestin2 recruitment for 5 mins by BRET assay; format: functional, cell-based
In short: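 HEK293 cells co-transfected with human β-arrestin-2 nano-luciferase and mouse KOR-EGFP plasmids (1:10). After ≥16 h they were plated in phenol red-free DMEM with 10% FBS and left to adhere overnight, then serum-starved 1 h at 37 °C. Furimazine (1:50) added for 5 min at 37 °C, with a 5 min baseline. Peptide added for 5 min at 37 °C in triplicate. Luminescence read at 460 nm and EGFP fluorescence at 510 nm.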

[13] = Toxicity in mouse assessed as […] by measuring flinch response in mouse at 5 mg/kg, ip measured at 60 mins by […]; format: organism-based; conditions: in vivo, 1 h; in short: as §4
[14] = Toxicity in mouse assessed as motor coordination by measuring latency to fall in mouse at 5 mg/kg, ip measured at 45 mins by rotarod test; format: organism-based; conditions: in vivo, 0.75 h
In short: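 Male C57BL/6N mice (8 weeks) given 5 mg/kg i.p. in saline (10 µL/g); vehicle 0.9% NaCl. After habituation, drum accelerated from 4 to 40 rpm. Three trials 15 min apart, starting 45 min post-injection; latency to fall averaged. Mean ± SEM, one-way ANOVA with Fisher's LSD, N = 8–12/group.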

Mus musculus [15] = species: Mus musculus; assay: Analgesic activity in chronic visceral hypersensitivity-induced chronic abdominal pain mouse model assessed as reduction in colonic nociceptor mechano-sensitivity at 0.1 uM measured at 5 mins by Von Frey filament assay; format: functional
In short: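 Ex vivo colon with attached splanchnic nerves from male C57BL/6J mice, 28 days after DNBS-induced colitis. Colon superfused with carbogen-gassed modified Krebs at 34 °C. Single-unit extracellular recordings of nociceptor firing to 2 g von Frey filament stimulation, repeated after 5 min drug application via a metal ring over the receptive field.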

[16] = target: Kappa-type opioid receptor (Mus musculus) (UniProt P33534); assay: Agonist activity at mouse KOR expressed in HEK293 cell assessed as maximal inhibition of cAMP concentration incubated for 1 hrs by time-resolved fluorescence resonance energy transfer assay relative to control; format: functional, cell-based; conditions: filed as agonist
In short: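 HEK293 cells stably expressing mouse KOR, 2000 cells/well, exposed to log-spaced peptide concentrations with forskolin (10 µM final) for 30 min at 37 °C. Eu-cryptate cAMP and d2-labelled anti-cAMP antibody then added for 1 h at room temperature. HTRF read as the 665/620 nm ratio, in triplicate. Three-parameter fit with bottom fixed at zero and slope one gives EC50 and Emax. Normalised to the highest dyn A 1–13 concentration (100%).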

[17] = Stability of the compound in simulated gastric fluid at pH 1.2 assessed as drug degradation by UPLC-UV analysis; format: ADME
In short: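 Peptide stock (2 mM in water) diluted 5:95 into USP simulated gastric fluid, pepsin added after adjusting to pH 1.2, incubated at 37 °C. Aliquots taken at 0, 15, 30 min and 1, 3, 6 h, quenched in ice-cold methanol. Data fitted to exponential decay for half-life.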

T1 sequence (P33534 whole entry): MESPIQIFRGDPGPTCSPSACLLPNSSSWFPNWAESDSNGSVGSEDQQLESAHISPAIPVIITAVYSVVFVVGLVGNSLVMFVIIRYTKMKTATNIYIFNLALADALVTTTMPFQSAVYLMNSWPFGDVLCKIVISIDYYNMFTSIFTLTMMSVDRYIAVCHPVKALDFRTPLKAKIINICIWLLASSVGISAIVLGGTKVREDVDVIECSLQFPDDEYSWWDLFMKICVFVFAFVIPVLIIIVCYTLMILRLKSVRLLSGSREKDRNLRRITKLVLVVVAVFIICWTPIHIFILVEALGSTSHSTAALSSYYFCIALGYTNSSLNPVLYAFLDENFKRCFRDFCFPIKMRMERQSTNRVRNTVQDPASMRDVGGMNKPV
Chain of Kappa-type opioid receptor (Mus musculus) (P33534 whole entry): as above
Chain of Mu-type opioid receptor (P42866 whole entry): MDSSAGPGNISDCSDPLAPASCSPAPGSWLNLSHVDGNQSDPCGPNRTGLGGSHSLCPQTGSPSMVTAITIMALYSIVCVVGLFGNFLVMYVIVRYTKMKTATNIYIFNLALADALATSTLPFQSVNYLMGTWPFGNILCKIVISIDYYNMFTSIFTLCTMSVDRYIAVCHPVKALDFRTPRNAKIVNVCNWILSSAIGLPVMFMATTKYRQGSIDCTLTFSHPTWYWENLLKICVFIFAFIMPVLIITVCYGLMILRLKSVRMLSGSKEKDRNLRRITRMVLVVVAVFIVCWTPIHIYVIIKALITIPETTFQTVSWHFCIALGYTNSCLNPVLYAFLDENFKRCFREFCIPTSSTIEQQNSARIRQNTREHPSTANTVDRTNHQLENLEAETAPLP
Chain of Delta-type opioid receptor (P32300 whole entry): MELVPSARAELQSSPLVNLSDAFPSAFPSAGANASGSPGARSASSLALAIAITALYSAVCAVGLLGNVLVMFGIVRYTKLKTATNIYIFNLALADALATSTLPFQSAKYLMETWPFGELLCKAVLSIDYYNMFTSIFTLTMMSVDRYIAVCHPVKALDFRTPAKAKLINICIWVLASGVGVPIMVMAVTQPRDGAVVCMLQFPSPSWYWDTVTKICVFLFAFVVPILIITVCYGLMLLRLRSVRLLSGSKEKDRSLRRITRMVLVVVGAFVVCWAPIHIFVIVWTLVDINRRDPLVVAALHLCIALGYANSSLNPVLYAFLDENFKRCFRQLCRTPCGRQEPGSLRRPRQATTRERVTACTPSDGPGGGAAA

CC[C@H](C)[C@@H]1NC(=O)[C@@H]2CSSC[C@H](NC(=O)[C@H](CCCCN)NC(=O)[C@H](CC(C)C)NC(=O)[C@H](CCCCN)NC(=O)[C@@H]3CCCN3C(=O)[C@H](CCCNC(=N)N)NC1=O)C(=O)N[C@@H](Cc1ccc(O)cc1)C(=O)NCC(=O)NCC(=O)N[C@@H](Cc1ccccc1)C(=O)N[C@@H](CC(C)C)C(=O)N[C@@H](CCCNC(=N)N)C(=O)N[C@@H](CCCNC(=N)N)C(=O)N2 (cyclo(CIRPKLKCYGGFLRR); disulfide 1-8)
Activity (Mus musculus [1]): Non-Toxic
Activity [2]: Active
Ki [3]: 0.021 µM
Ki [4]: > 10 µM
Ki (Mu-type opioid receptor): > 10 µM
Activity [5]: Non-Toxic
EC50 [6]: 0.045 µM
Activity [7]: Non-Toxic
Activity [8]: Active
Activity (Mus musculus [9]): Active
Activity (Mus musculus [10]): Active
Activity (Mus musculus [11]): Active
EC50 [12]: 1.4 µM
Activity [13]: Non-Toxic
Activity [14]: Non-Toxic

CCCC[C@H]1NC(=O)[C@@H](Cc2ccccc2)NC(=O)[C@@H](Cc2ccccc2)NC(=O)[C@@H]2CSSC[C@H](NC(=O)[C@H](CCCNC(=N)N)NC(=O)[C@@H](CCCNC(=N)N)NC1=O)C(=O)N[C@@H]([C@@H](C)O)C(=O)N[C@@H](C)C(=O)N[C@@H](CO)C(=O)N[C@@H]([C@@H](C)CC)C(=O)N1CCC[C@H]1C(=O)N1CCC[C@H]1C(=O)N[C@@H]([C@@H](C)CC)C(=O)N2 (cyclo(ASIPPIC[dF][dF][dNle][dR]RCT); disulfide 7-13)
Ki ([3]; hek293): > 10 µM

CC[C@H](C)[C@@H]1NC(=O)[C@@H]2CCCN2C(=O)[C@H](Cc2ccccc2)NC(=O)CNC(=O)CNC(=O)[C@H](Cc2ccc(O)cc2)NC(=O)[C@H]([C@@H](C)O)NC(=O)[C@@H]2CSSC[C@H](NC1=O)C(=O)N[C@@H](Cc1ccccc1)C(=O)N1CCC[C@H]1C(=O)N[C@@H](CC(=O)O)C(=O)NCC(=O)N[C@@H](CCCNC(=N)N)C(=O)N2 (cyclo(CFPDGRCTYGGFPI); disulfide 1-7)
Ki ([3]; hek293): > 10 µM

CC[C@H](C)[C@@H]1NC(=O)[C@@H]2CCCN2C(=O)[C@@H]2CCCN2C(=O)[C@H]([C@@H](C)CC)NC(=O)[C@H](CO)NC(=O)[C@H](CCCCN)NC(=O)[C@H]([C@@H](C)O)NC(=O)[C@@H]2CSSC[C@H](NC1=O)C(=O)N[C@@H](Cc1ccccc1)C(=O)N1CCC[C@H]1C(=O)N[C@@H](CC(=O)O)C(=O)NCC(=O)N[C@@H](CCCNC(=N)N)C(=O)N2
Ki [3]: > 30 µM

Oc1ccc2c3c1O[C@H]1c4[nH]c5c(c4C[C@@]4(O)[C@@H](C2)N(CC2CC2)CC[C@]314)C[C@@]1(O)[C@H]2Cc3ccc(O)c4c3[C@@]1(CCN2CC1CC1)[C@H]5O4
Activity (Mus musculus [15]): inactive

CC[C@H](C)[C@@H]1NC(=O)[C@H](CCCNC(=N)N)NC(=O)[C@H](CCCNC(=N)N)NC(=O)[C@H](CC(C)C)NC(=O)[C@H](Cc2ccccc2)NC(=O)CNC(=O)CNC(=O)[C@H](Cc2ccc(O)cc2)NC(=O)[C@@H]2CSSC[C@H](NC1=O)C(=O)N[C@@H](Cc1ccccc1)C(=O)N1CCC[C@H]1C(=O)N[C@@H](CC(=O)O)C(=O)NCC(=O)N[C@@H](CCCNC(=N)N)C(=O)N2
Ki ([3]; hek293): 3.2 µM
EC50 ([6]; hek293): 1.4 µM

CC[C@H](C)[C@@H]1NC(=O)[C@@H]2CCCN2C(=O)[C@@H]2CCCN2C(=O)[C@H]([C@@H](C)CC)NC(=O)[C@H](CO)NC(=O)[C@H](C)NC(=O)[C@H]([C@@H](C)O)NC(=O)[C@@H]2CSSC[C@H](NC1=O)C(=O)N[C@@H](Cc1ccc(O)cc1)C(=O)NCC(=O)NCC(=O)N[C@@H](Cc1ccccc1)C(=O)N[C@@H](CCCNC(=N)N)C(=O)N2 (cyclo(ASIPPICYGGFRCT); disulfide 7-13)
Ki ([3]; hek293): > 10 µM

CC[C@H](C)[C@@H]1NC(=O)[C@@H]2CCCN2C(=O)[C@@H]2CCCN2C(=O)[C@H]([C@@H](C)CC)NC(=O)[C@H](CO)NC(=O)[C@H](C)NC(=O)[C@H]([C@@H](C)O)NC(=O)[C@@H]2CSSC[C@H](NC1=O)C(=O)N[C@H](Cc1ccccc1)C(=O)N[C@H](Cc1ccccc1)C(=O)N[C@H](CC(C)C)C(=O)N[C@H](CCCCN)C(=O)N[C@@H](CCCNC(=N)N)C(=O)N2 (cyclo(ASIPPIC[dF][dF][dL][dK]RCT); disulfide 7-13)
Ki ([3]; hek293): > 10 µM

CC[C@H](C)[C@H](NC(=O)[C@H](CCCN=C(N)N)NC(=O)[C@H](CCCN=C(N)N)NC(=O)[C@H](CC(C)C)NC(=O)[C@H](Cc1ccccc1)NC(=O)CNC(=O)CNC(=O)[C@@H](N)Cc1ccc(O)cc1)C(=O)N[C@@H](CCCN=C(N)N)C(=O)N1CCC[C@H]1C(=O)N[C@@H](CCCCN)C(=O)N[C@@H](CC(C)C)C(=O)N[C@@H](CCCCN)C(N)=O
Emax [16]: 100%
half-life [17]: < 15 min
